UCH37 DUB inh – inhibitors of human deubiquitinating enzyme UCH37; Q9Y5K5; 330,000 compounds, 0.33% hits; purified proteasome/UCH37, Ub-AMC cleavage fluorescence; AID 588478; inhibition, % (test concentration not listed);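 active = mean inhibition over replicate wells above about 20%, limit read from the data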;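 note: 0% = compound-free wells with enzyme and 100% = wells lacking proteasome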
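system = Proteasome-associated human UCH37 deubiquitinase | amount = 0.15 nM proteasome as dispensed | medium = pH 7.4 Tris-HCl (50 mM) with ovalbumin, ATP-MgCl2, DTT | incubation = 30 min preincubation with enzyme, 25 min cleavage at room temperature | detection = AMC fluorescence 355/460 nm | read-out basis = percent inhibition | controls = no-proteasome and no-compound wells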
SIRT5 inh – blocks human SIRT5 desuccinylation of peptide. Q9NXA8. Purified SirT5, succinyl-peptide AMC, trypsin-coupled fluorescence. inhibition, % at 15 µM. 330,000 compounds, 1.1% hits; in the data active = inhibition above about 15%
Target sequence (Q9NXA8 whole entry, looked up): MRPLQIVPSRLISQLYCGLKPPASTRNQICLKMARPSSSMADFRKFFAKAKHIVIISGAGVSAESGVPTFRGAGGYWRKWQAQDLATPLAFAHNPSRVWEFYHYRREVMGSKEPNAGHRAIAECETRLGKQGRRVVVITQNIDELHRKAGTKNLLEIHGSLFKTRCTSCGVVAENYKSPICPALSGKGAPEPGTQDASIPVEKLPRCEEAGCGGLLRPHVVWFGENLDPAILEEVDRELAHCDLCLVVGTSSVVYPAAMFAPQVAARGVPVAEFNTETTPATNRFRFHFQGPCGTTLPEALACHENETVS
NSD2 HMT inh – inhibitors of human histone methyltransferase NSD2; 310,000 compounds, 0.54% hits; inhibition, % at 12.5 µM; AID 743445; O96028; NSD2 peptide methylation, AlphaScreen, 120 min; in the data active = inhibition above about 50%
CASP6 VEID inh – caspase-6 (human) enzyme inhibition; purified caspase-6, Z-VEID-R110 cleavage fluorescence; inhibition, % at 12.5 µM; 350,000 compounds, 0.53% hits; AID 686996;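 active = mean inhibition across replicates at least about 35%, with every replicate also reaching that limit, limit read from the data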;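 note: 0% = median of neutral control wells and 100% = no fluorescence left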
Target sequence (P55212 24-179 limits assumed): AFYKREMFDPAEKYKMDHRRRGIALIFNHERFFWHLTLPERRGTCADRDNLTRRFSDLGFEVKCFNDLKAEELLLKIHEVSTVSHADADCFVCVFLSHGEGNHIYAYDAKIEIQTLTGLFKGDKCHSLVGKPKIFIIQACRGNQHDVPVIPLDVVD
Target sequence (P55212 194-293 limits assumed): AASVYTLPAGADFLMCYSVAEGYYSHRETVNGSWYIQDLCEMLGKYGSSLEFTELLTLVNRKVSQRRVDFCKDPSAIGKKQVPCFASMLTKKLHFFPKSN
FGF22 binding – binders of recombinant human FGF22 by thermal shift. SYPRO orange fluorescence; percent of sucrose octasulfate shift, DMSO zero. activity (Tm shift, normalised), % at 9.99 µM. 340,000 compounds, 1.5% hits;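 active = mean Tm shift, scaled 0 neutral to 100 positive control, at about 1.3% or above, every replicate too, limit read from the data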
Numbers without * were called inactive; nt = not tested or not shown. Rows were chosen to be rich in hits. Some 2.6% of all compounds tested hit in one or more screens of this group.

SMILES	UCH37 DUB inh	SIRT5 inh	NSD2 HMT inh	CASP6 VEID inh	FGF22 binding
Cc1ccccc1-c1ccc2c(c1)O[C@@H](CN(C)C)[C@@H](C)CN([C@@H](C)CO)S2(=O)=O	nt	-3	nt	2	0
CO[C@H]1CN(C)C(=O)c2ccc(NC(=O)Cc3ccccc3)cc2OC[C@@H](C)N(C(=O)c2ccccc2F)C[C@@H]1C	nt	1	nt	nt	0
CC(C)C(=O)Nc1ccc2c(c1)C(=O)N(C)[C@H]1CC[C@H](CC(=O)N[C@H](C)c3ccccc3)O[C@H]1CO2	nt	nt	nt	nt	0
CC1(C)CC(=O)c2c(Cc3ccccc3)n[nH]c2C1	-1	nt	2	nt	nt
Cc1ccc(S(=O)(=O)NC(=O)Nc2ccccc2)cc1	5	-2	-3	0	0
Cc1cc2ccccc2c(=O)[nH]1	-15	nt	nt	nt	nt
O=C1NC(c2cccc(Br)c2)=N/C1=C\c1ccco1	1	1	3	22	0
Cc1ccc2c(c1)c1nnc(SCC(=O)Nc3ccccc3C(F)(F)F)nc1n2CC(=O)O	7	1	1	-1	0
COc1ccccc1C(=O)Nc1ccc(-c2nnc(SCC(=O)O)n2C)cc1	-4	nt	1	nt	nt
CCCNC(=O)C1(C)CCN(C(=O)C2(c3ccc(Cl)cc3)CCCC2)C1 (stereo not drawn)	nt	nt	-1	1	0
C[C@H](CO)N1C[C@H](C)[C@H](CN(C)C)Oc2cc(C#CCC3CCCC3)ccc2S1(=O)=O	nt	-4	nt	2	0
O=C(O)CN1C(=O)/C(=C\c2cn(CC(=O)N3CCOCC3)c3ccccc23)SC1=S	24*	6	3	-1	0
CC(=O)N(c1cc(C)ccc1C)c1ccccc1[N+](=O)[O-]	2	nt	0	0	43*
Cc1ccc(-c2nc3ccc([N+](=O)[O-])cc3[nH]2)cc1	4	-3	4	2	1.5*
COc1ccccc1C(=O)Nc1ccc2c(c1)C(=O)N(C)[C@H]1CC[C@H](CC(=O)Nc3cccc(C(C)C)c3)O[C@@H]1CO2	nt	19*	nt	-3	0
COc1ccc(/C=C2\SC(=S)N(C(C(=O)O)c3ccccc3)C2=O)c(OC)c1 (stereo not drawn)	7	12	nt	15	0
COc1ccccc1C#Cc1cnc2c(c1)C(=O)N([C@@H](C)CO)C[C@H](C)[C@H](CN(C)CC1CC1)O2	nt	5	nt	0	0
Cn1c(COc2ccccc2)nc2ccccc21	2	5	-3	-5	0
Cc1ccc(S(=O)(=O)/N=C2\C=C(Nc3cccc(C(=O)O)c3)C(=O)c3ccccc32)c(C)c1	nt	3	117*	100*	-1
O=C(OCc1cnc(Cl)s1)c1ccccc1Cl	-1	nt	0	nt	nt
CCCNC(=O)N[C@@H]1CC[C@@H](CCNS(=O)(=O)c2cccc(F)c2)O[C@H]1CO	nt	-5	nt	-17	0
CS(=O)(=O)N1CC2(C1)[C@H](c1ccccc1)[C@H](CO)N2C(=O)C1CCC1	nt	-7	nt	-4	0
CC(C)(C)OC(=O)N1CCC(NC(=O)c2[nH]cnc2C(=O)Nc2ccccc2F)CC1	nt	nt	nt	-2	43*
CC(=O)Nc1cccc(NC(=O)CSc2nnc(NC(=O)c3ccco3)s2)c1	9	-1	4	3	1.5*
CCCCCCN1C[C@H](O)[C@@H](n2cc(COC(=O)c3ccccc3)nn2)C[C@@H]1c1ccc(Cl)cc1	nt	15*	nt	-4	0
SMILES	UCH37 DUB inh	SIRT5 inh	NSD2 HMT inh	CASP6 VEID inh	FGF22 binding
Nc1nc(SCC(=O)NCCCO)nc2sc3c(c12)CCC3	0	nt	-3	nt	nt
CC(CN1C(C)CCCC1C)OC(=O)c1ccc(Cl)cc1 (stereo not drawn)	0	-2	-1	0	44*
O=C(CSc1ncc(-c2ccccc2)n1CC1CCCO1)N1CCCCC1 (stereo not drawn)	2	nt	0	nt	nt
CCOC(=O)c1sc(=NC(=O)c2ccc(C)c(C)c2)n(C)c1C	-65	-2	-7	0	43*
O=C(NNC(=S)Nc1ccccc1)C1CC1	2	nt	0	nt	nt
COc1cccc(S(=O)(=O)N(C)C[C@@H]2Oc3ncc(-c4cccc(C(F)(F)F)c4)cc3C(=O)N([C@H](C)CO)C[C@@H]2C)c1	nt	20*	nt	1	-1
Cc1ccc(Nc2c([N+](=O)[O-])ccc3nonc23)c(C)c1	1	-2	1	-3	0
COc1ccccc1NC(=O)N1C[C@H]2[C@@H](c3ccccc31)[C@H](CO)N2C(=O)C1CC1	nt	-2	nt	1	-1
CC1CN(Cc2c(O)ccc3c(=O)c(-c4ccccc4)coc23)CC(C)O1 (stereo not drawn)	-388	-20	-4	12	0
COC(=O)c1cc2c(n(Cc3ccccc3)c1=O)CCCC2=O	-7	nt	nt	3	43*
O=C1c2ccccc2C(=O)c2c1oc(C(F)(F)F)c2C(=O)c1ccccc1	24*	nt	20	nt	nt
O=C(Nc1cccnc1Cl)c1ccc(=O)oc1	-9	44*	6	54*	0
COC(=O)c1sccc1NN=Cc1cccc(OC)c1O	5	nt	nt	nt	nt
Cn1cccc1/C=C1\SC(=O)N(CC(=O)Nc2ccc(Cl)cc2)C1=O	-2	1	nt	0	0
COc1cc(CCC(=O)N2CCN(c3ccccc3)CC2)cc(OC)c1OC	3	29*	-6	1	0
COc1cccc2c(=O)n(CC(=O)N3CCCc4ccccc43)ccc12	1	23*	nt	1	0
FC(F)(F)c1ccccc1Cc1c(-c2cccc(Br)c2)nc2ccc(Br)cn12	nt	0	nt	3	20*
O=C(c1ccccc1)c1sc(N2CCOCC2)nc1-c1ccccc1	5	4	-8	0	44*
COc1ccccc1Nc1nc2cc(C)ccc2cc1C#N	-71	1	-9	1	43*
C/C=C/c1ccc2c(c1)O[C@@H](CN(C)Cc1ccccc1F)[C@@H](C)CN([C@H](C)CO)S2(=O)=O	nt	5	nt	0	0
